According to ChEMBL document CHEMBL1151683, “Design, synthesis and antitumor evaluation of novel thalidomide dithiocarbamate and dithioate analogs against Ehrlich ascites carcinoma-induced solid tumor in Swiss albino mice” (Bioorg Med Chem, 2008):

Key:
Ehrlich [1] = assay: Antitumor activity against mouse Ehrlich ascites carcinoma cells implanted in Swiss albino mouse assessed as tumor apoptotic index treated after 7 days post-tumor implantation at 1.25 mM/kg, sc for 5 days by histopathological analysis; assay type: functional
In short: (§1)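 H&E-stained 5 µm paraffin sections of solid tumour. Mitotic cells counted in 10 random fields (at least 1000 tumour cells) at 400×. Apoptotic bodies counted in 10 random fields at the same magnification. MI and AI given as percentage of total intact tumour cells.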

Ehrlich [2] = assay: Induction of apoptosis in mouse Ehrlich ascites carcinoma cells implanted in Swiss albino mouse assessed as increase in Fas-L expression treated after 7 days post-tumor implantation at 1.25 mM/kg, sc for 5 days by immunohistochemical analysis; assay type: functional
In short: (§2)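 Solid tumours from EAC-bearing female Swiss albino mice; formalin-fixed, paraffin-embedded 5 µm sections. Microwave antigen retrieval (20 min, 10 mmol citrate, pH 6.0) after peroxidase block; primary antibody overnight at room temperature, labelled streptavidin–biotin HRP detection, DAB chromogen, Mayer's hematoxylin counterstain. Immunoreactivity scored blind by light microscopy as intensity, % positive cells and H score.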

Ehrlich [3] = assay: Cytotoxicity against mouse Ehrlich ascites carcinoma cells assessed as viable cells at 20 uL after 24 hrs by trypan blue exclusion assay; assay type: functional
In short: (§3)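 EAC cells maintained by i.p. passage in female Swiss albino mice. Cells aspirated from peritoneum, washed in HBSS and centrifuged at 1500 rpm for 15 min; 0.2 mL of diluted suspension plated. Compounds from 10 mmol stock in DMSO/H₂O (0.7:0.3) were added in triplicate and incubated 24 h at 37 °C, 5% CO₂. Viability by trypan blue exclusion; cytotoxicity calculated against control EAC cells.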

Ehrlich [4] = assay: Cytotoxicity against mouse Ehrlich ascites carcinoma cells assessed as viable cells at 30 uL after 24 hrs by trypan blue exclusion assay; assay type: functional; in short: as §3
Ehrlich [5] = assay: Antitumor activity against mouse Ehrlich ascites carcinoma cells implanted in Swiss albino mouse treated after 7 days post-tumor implantation at 1.25 mM/kg, sc for 5 days relative to control; assay type: functional
In short: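 Female Swiss albino mice (n = 8 per group) received 0.2 mL EAC cells (2 × 10⁶ cells/mL) s.c. between the thighs of the lower limb. From day 7, compounds were given at 1.25 mM/kg s.c. daily for 5 consecutive days. […] control group received DMSO/H₂O. Mice were sacrificed and tumour volume change assessed on day 12 post-implantation.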

Mus musculus [6] = assay: Decrease in lipid peroxidation in mouse Ehrlich ascites carcinoma cells implanted in Swiss albino mouse assessed as malondialdehyde per gram of tissue treated after 7 days post-tumor implantation at 1.25 mM/kg, sc for 5 days; assay type: functional
In short: (§4)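 Livers from tumour-bearing mice were excised and rinsed in ice-cold saline, then in cold 0.15 mol/L Tris–HCl pH 7.4. They were blotted dry, weighed and homogenised at 10% w/v. Lipid peroxidation was expressed as nmol MDA/g tissue, catalase as kU/mg tissue and SOD as U/g tissue.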

Mus musculus [7] = assay: Increase in catalase activity per milligram of tissue in mouse Ehrlich ascites carcinoma cells implanted in Swiss albino mouse treated after 7 days post-tumor implantation at 1.25 mM/kg, sc for 5 days; assay type: functional; in short: as §4
Mus musculus [8] = assay: Increase in SOD activity per gram of tissue in mouse Ehrlich ascites carcinoma cells implanted in Swiss albino mouse treated after 7 days post-tumor implantation at 1.25 mM/kg, sc for 5 days; assay type: functional; in short: as §4
Ehrlich [9] = assay: Antitumor activity against mouse Ehrlich ascites carcinoma cells implanted in Swiss albino mouse assessed as tumor necrosis treated after 7 days post-tumor implantation at 1.25 mM/kg, sc for 5 days by histopathological analysis relative to control; assay type: functional
In short: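 Necrosis scored on H&E-stained 5 µm paraffin sections of excised solid tumour. Severity and percentage necrosis were graded, and an H score was calculated.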

Mus musculus [10] = assay: Toxicity in Swiss albino mouse bearing mouse Ehrlich ascites carcinoma cells assessed as focal degeneration of hepatocytes treated after 7 days post-tumor implantation at 1.25 mM/kg, sc for 5 days by histopathological analysis; assay type: organism-based; details: in vivo
In short: (§5)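 Liver specimens from the treated tumour-bearing mice were paraffin-embedded and cut as 5 µm sections. Sections were H&E-stained and graded for severity of hepatocyte degeneration and necrosis, with 0 meaning no degeneration or necrosis.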

Mus musculus [11] = assay: Toxicity in Swiss albino mouse bearing mouse Ehrlich ascites carcinoma cells assessed as hepatocyte necrosis treated after 7 days post-tumor implantation at 1.25 mM/kg, sc for 5 days by histopathological analysis; assay type: organism-based; details: in vivo, 1250 µM; in short: as §5
Ehrlich [12] = assay: Antitumor activity against mouse Ehrlich ascites carcinoma cells implanted in Swiss albino mouse assessed as tumor mitotic index treated after 7 days post-tumor implantation at 1.25 mM/kg, sc for 5 days by histopathological analysis; assay type: functional; in short: as §1
Ehrlich [13] = assay: Cytotoxicity against mouse Ehrlich ascites carcinoma cells assessed as cell death at 10 uL after 24 hrs by trypan blue exclusion assay
Mus musculus [14] = assay: Toxicity in Swiss albino mouse bearing mouse Ehrlich ascites carcinoma cells assessed as hepatocyte degeneration treated after 7 days post-tumor implantation at 1.25 mM/kg, sc for 5 days by histopathological analysis; assay type: organism-based; details: in vivo, 1250 µM; in short: as §5
Mus musculus [15] = assay: Toxicity in Swiss albino mouse bearing mouse Ehrlich ascites carcinoma cells assessed as focal necrosis of hepatocytes treated after 7 days post-tumor implantation at 1.25 mM/kg, sc for 5 days by histopathological analysis; assay type: organism-based; details: in vivo, 1250 µM; in short: as §5
Ehrlich [16] = assay: Antiangiogenic activity against mouse Ehrlich ascites carcinoma cells implanted in Swiss albino mouse assessed as inhibition of VEGF expression treated after 7 days post-tumor implantation at 1.25 mM/kg, sc for 5 days by immunohistochemical analysis; assay type: functional; design: scale not given: the % may be the effect or the level left; in short: as §2
Ehrlich [17] = assay: Antiproliferative activity against mouse Ehrlich ascites carcinoma cells implanted in Swiss albino mouse assessed as inhibition of Ki67 protein expression treated after 7 days post-tumor implantation at 1.25 mM/kg, sc for 5 days by immunohistochemical analysis; assay type: functional; design: scale not given: the % may be the effect or the level left; in short: as §2
Mus musculus [18] = assay: Toxicity in Swiss albino mouse bearing mouse Ehrlich ascites carcinoma cells assessed as multifocal degeneration of hepatocytes treated after 7 days post-tumor implantation at 1.25 mM/kg, sc for 5 days by histopathological analysis; assay type: organism-based; details: in vivo, 1250 µM; in short: as §5

Row | Compound | Activity (Ehrlich [1]) | Activity (Ehrlich [2]) [%] | Activity (Ehrlich [3]) [%] | Activity (Ehrlich [4]) [%] | inhibition (INH) (Ehrlich [5]) [%] | Activity (Mus musculus [6]) [nmol] | Activity (Mus musculus [7]) [kU] | Activity (Mus musculus [8]) [U] | Activity (Ehrlich [9]) [%] | Activity (Mus musculus [10]) | Activity (Mus musculus [11]) | Activity (Ehrlich [12]) | Activity (Ehrlich [13]) [%] | Activity (Mus musculus [14]) | Activity (Mus musculus [15]) | Activity (Ehrlich [16]) [%] | Activity (Ehrlich [17]) [%] | Activity (Mus musculus [18])
1 | O=C1CCC(N2C(=O)c3ccccc3C2=O)C(=O)N1CSC(=S)N1CCCCC1 (stereo not drawn) | 0.002 | 120 | 80.4 | 95.3 | 95.9 | 276.2 | 7.2 | 152.4 | 50 | Active | Non-toxic | 0.004 | 10.3 | – | – | – | – | –
2 | O=C1CCC(N2C(=O)c3ccccc3C2=O)C(=O)N1CSC(=S)NNc1ccccc1 (stereo not drawn) | – | – | 81.6 | 92 | – | – | – | – | – | – | – | – | 80 | – | – | – | – | –
3 | CSCN1C(=O)CCC(N2C(=O)c3ccccc3C2=O)C1=O (stereo not drawn) | 0.002 | 45 | 71.5 | 82.8 | 90.6 | 289.6 | 6.7 | 139.8 | 49 | – | Non-toxic | 0.004 | 62.5 | Non-toxic | – | – | – | –
4 | CCCNC(=S)SCN1C(=O)CCC(N2C(=O)c3ccccc3C2=O)C1=O (stereo not drawn) | – | – | 75.5 | 88.6 | – | – | – | – | – | – | – | – | 10.6 | – | – | – | – | –
5 | CN1CCN(NC(=S)SCN2C(=O)CCC(N3C(=O)c4ccccc4C3=O)C2=O)CC1 (stereo not drawn) | 0.005 | 60 | 80.7 | 100 | 98.9 | 248.4 | 8.2 | 162.2 | 61 | Active | Non-toxic | 0.002 | 80.4 | – | – | – | – | –
6 | O=C1CCC(N2C(=O)c3ccccc3C2=O)C(=O)N1CSC(=S)N1CCOCC1 (stereo not drawn) | – | – | 80.5 | 89.7 | – | – | – | – | – | – | – | – | 80 | – | – | – | – | –
7 | O=C1CCC(N2C(=O)c3ccccc3C2=O)C(=O)N1CSC(=S)NC1CCCCC1 (stereo not drawn) | 0.002 | 44 | 60.8 | 95.2 | 92.7 | 257.8 | 6.4 | 128.6 | 41 | Active | Non-toxic | 0.005 | 20.6 | – | – | – | – | –
8 | CNC(=S)SCN1C(=O)CCC(N2C(=O)c3ccccc3C2=O)C1=O (stereo not drawn) | – | – | 80 | 85.7 | – | – | – | – | – | – | – | – | 76.5 | – | – | – | – | –
9 | O=C1CCC(N2C(=O)c3ccccc3C2=O)C(=O)N1CSC(=S)NCc1ccccc1 (stereo not drawn) | – | – | 59 | 61.3 | – | – | – | – | – | – | – | – | 56.7 | – | – | – | – | –
10 | O=C1CCC(N2C(=O)c3ccccc3C2=O)C(=O)N1CSC(=S)NCCc1ccccc1 (stereo not drawn) | – | – | 47.3 | 52 | – | – | – | – | – | – | – | – | 45 | – | – | – | – | –
11 | O=C1CCC(N2C(=O)c3ccccc3C2=O)C(=O)N1CSC(=S)NN1CCOCC1 (stereo not drawn) | – | – | 70.6 | 91.3 | – | – | – | – | – | – | – | – | 30.5 | – | – | – | – | –
12 | CCN(CC)C(=S)SCN1C(=O)CCC(N2C(=O)c3ccccc3C2=O)C1=O (stereo not drawn) | – | – | 20.7 | 90.6 | – | – | – | – | – | – | – | – | 10.2 | – | – | – | – | –
13 | O=C1CCC(N2C(=O)c3ccccc3C2=O)C(=O)N1CSC(=S)N(CCO)CCO (stereo not drawn) | – | – | 30.6 | 87.8 | – | – | – | – | – | – | – | – | 20.6 | – | – | – | – | –
14 | O=C1CCC(N2C(=O)c3ccccc3C2=O)C(=O)N1CSC(=S)NCCN1CCNCC1 (stereo not drawn) | – | – | 60.6 | 68.8 | – | – | – | – | – | – | – | – | 45.5 | – | – | – | – | –
15 | O=C1CCC(N2C(=O)c3ccccc3C2=O)C(=O)N1 (racemic) [THALIDOMIDE] | 0.003 | 66 | 20.5 | 56.4 | 80.6 | 330.2 | 5.8 | 108.4 | 44 | Active | – | 0.006 | 20.5 | – | Active | 8 | 7.4 | –
16 | O=C1CCC(N2C(=O)c3ccccc3C2=O)C(=O)N1CSC(=S)NCCN1CCOCC1 (stereo not drawn) | – | – | 75.7 | 94.7 | – | – | – | – | – | – | – | – | 20.6 | – | – | – | – | –
17 | O=C1CCC(N2C(=O)c3ccccc3C2=O)C(=O)N1CSC(=S)NCCN1CCCCC1 (stereo not drawn) | 0.004 | 55 | 80.8 | 100 | 99.6 | 247.6 | 7.2 | 145.8 | 100 | – | Non-toxic | 0.004 | 80.5 | – | – | – | – | Active
